High-throughput results as filed in PubChem.
Hits are enriched below; roughly 1.9% of the tested compounds scored in any of these assays.
PP5 inh: PP5 (human) phosphatase inhibition | inhibition, % at 6.7 µM | P53041 | actives 0.18% (n = 320,000) | purified PP5c, OMFP substrate fluorescence;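 active = inhibition above the campaign's mean inhibition across all tested compounds plus 3 SD, cut at about 9.5% in these data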;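 note: 0% = DMSO only and 100% = 100 µM cantharidin control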
LMPTP inh: LMPTP (human) inhibition; recombinant LMPTP-A, OMFP fluorogenic substrate, fluorescence intensity; inhibition, % at 20 µM; actives 0.22% (n = 360,000); AID 651560;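 active = compounds that cut the enzyme signal by at least half of the control window in the single-dose screen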;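 note: plate controls were DMSO wells with enzyme plus substrate for no effect and substrate without enzyme for full effect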
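Assay system: LMPTP-A phosphatase enzyme | Input: 0.625 nM enzyme | Also added: Fluorogenic phosphatase substrate OMFP at 400 µM final | Compound dosing: One test concentration per compound, 20 µM, with 3% DMSO overall | Schedule: 50 min enzyme reaction at room temperature, protected from light | Signal: Fluorescence intensity | Benchmarks: no-enzyme and uninhibited controls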
PP1 inh: PP1-alpha (human) inhibition in PP5 counter-screen. P62136. purified PP1alpha, OMFP fluorescence. inhibition, % at 6.7 µM. actives 0.9% (n = 320,000). AID 2235;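 active = inhibition above the mean inhibition of all tested compounds plus 3 SD, computed separately for each screening campaign, cut at about 15% in these data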
Scp-1 inhibitor: blocks human Scp-1 phosphatase activity | Recombinant Scp1, phosphopeptide, malachite green phosphate absorbance | inhibition, % at 20 µM | actives 0.88% (n = 340,000) | AID 493091;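 active = inhibition above about 50% at 20 µM, limit read from the data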;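 note: plate controls were DMSO wells with enzyme for no effect and wells lacking enzyme for full effect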
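Test system: SCP-1 phosphatase catalytic domain, residues 76-261 | Compound dosing: One concentration, 20 µM, with 1.0% DMSO | Schedule: 45 min room-temperature reaction, 5 min colour, 30 min stabiliser | Detection: Absorbance at 630 nm | Read-out basis: % inhibition of SCP-1 phosphate liberation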
STEP block: inhibitors of human striatal-enriched phosphatase STEP; P54829; recombinant STEP, OMFP fluorogenic substrate, fluorescence; inhibition, % at 20 µM; actives 0.25% (n = 360,000); AID 588621;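 active = inhibition at 20 µM, scaled per plate between control wells, above about 37%, limit read from the data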;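 note: 0% = DMSO with enzyme and substrate and 100% = substrate only without enzyme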
Target sequence (P54829 whole entry, looked up): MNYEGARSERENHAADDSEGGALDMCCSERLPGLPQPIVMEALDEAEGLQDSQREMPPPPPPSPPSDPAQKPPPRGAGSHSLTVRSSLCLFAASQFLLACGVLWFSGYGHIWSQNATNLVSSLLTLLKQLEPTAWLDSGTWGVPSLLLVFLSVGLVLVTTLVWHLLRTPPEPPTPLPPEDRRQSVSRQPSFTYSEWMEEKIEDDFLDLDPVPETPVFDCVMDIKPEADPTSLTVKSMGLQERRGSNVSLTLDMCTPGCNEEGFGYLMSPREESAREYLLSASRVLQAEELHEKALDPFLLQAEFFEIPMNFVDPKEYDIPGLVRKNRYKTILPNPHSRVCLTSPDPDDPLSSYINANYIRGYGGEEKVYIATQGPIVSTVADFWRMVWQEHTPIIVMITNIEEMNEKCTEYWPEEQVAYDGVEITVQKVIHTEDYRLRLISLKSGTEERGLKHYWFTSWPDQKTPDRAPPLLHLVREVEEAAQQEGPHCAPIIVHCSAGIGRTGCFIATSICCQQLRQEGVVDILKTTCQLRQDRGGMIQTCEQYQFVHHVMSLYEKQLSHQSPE
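Material: STEP (striatal-enriched tyrosine phosphatase) enzyme, cell-free; Compound dosing: 20 µM single dose in 1% DMSO; Technique: fluorescence read at 480 nm ex / 540 nm em; Times: reaction 20 min, ambient temperature; Medium: 50 mM Bis-Tris pH 6.0 with 2.5 mM DTT and 0.005% Tween 20; Also added: OMFP at 25 µM.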
Scp-1 conf: Scp-1 (human) inhibition, single-dose confirmed; shares compounds with Scp-1 inhibitor; recombinant SCP-1 catalytic domain, phosphate release, malachite green absorbance; inhibition, % at 20 µM; actives 61% (n = 2,500); AID 540281;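 note: plate controls were DMSO with enzyme for no effect and buffer wells lacking enzyme for full effect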
Scp-1 MG ctr: interferes with malachite green readout, flagging false Scp-1 hits; shares compounds with Scp-1 inhibitor; Colorimetric interference counterscreen, malachite green absorbance 630 nm; apparent inhibition (interference), % at 20 µM; 2,500 tested, under 10 active;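 note: compounds added after enzyme reaction finished so only phosphate colour detection is probed; plate controls were DMSO wells with completed Scp-1 reaction for no effect and substrate wells lacking enzyme for full effect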
Scp1 DSF: validation of human Scp-1 inhibitors by thermal shift binding; Recombinant SCP1, Sypro Orange thermal shift Tm; AID 540329; actives 25% (n = 1,500); shares compounds with Scp-1 inhibitor; thermal shift relative to vanadate control, % at 40 µM;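 active = substances whose mean melting-temperature shift, as a percentage of the reference inhibitor's shift, reaches about 5.3%, limit read from the data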;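 note: 0% = Tm of DMSO wells and 100% = Tm with sodium orthovanadate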
STEP inh conf: STEP (human) phosphatase inhibition, single concentration confirmation; shares compounds with STEP block; recombinant STEP, OMFP fluorogenic substrate, fluorescence; inhibition, % at 20 µM; actives 32% (n = 520); call rule not given here;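 note: 0% = enzyme with substrate plus DMSO and 100% = substrate without enzyme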
* hit, by the source's call; . = not tested or not shown.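 Rule for the calls, unless noted: active = inhibition of at least 30% at 20 µM; inactive = the rest.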

SMILES	PP5 inh	LMPTP inh	PP1 inh	Scp-1 inhibitor	STEP block	Scp-1 conf	Scp-1 MG ctr	Scp1 DSF	STEP inh conf
CN1C(CC(O)c2ccccc2)CCCC1CC(O)c1ccccc1 (stereo not drawn)	0	-2	2	-4	-2	.	.	.	.
CCN(CC)P(=O)(NC(=O)C(Cl)(Cl)Cl)N(CC)CC.[Cl-].[Cl-].[Cl-].[Nd+3]	3	44	-1	101*	87*	70*	-17	-8	25*
NN=C1C(Cl)=C(Cl)C(Cl)=C1Cl	.	84*	.	.	72*	.	.	.	67*
CC(=O)N1Cc2cnnn2-c2ccccc2C1(C)C#N (stereo not drawn)	.	-1	.	0	-3	.	.	.	.
CC1CCCC(C2(O)C(=O)Nc3ccccc32)C1=O (stereo not drawn)	1	-3	-4	57*	-7	2	-14	.	.
O=C1CC(=O)N(c2cccc(F)c2)C(=O)N1	4	-1	-1	-5	-1	.	.	.	.
